# OX1R antag-1: OX1R (HCRTR1) antagonists, primary screen, fluorescence, CHO/OX1R cells, Fluo-8 calcium, orexin A. Orexin/Hypocretin receptor type 1 (Homo sapiens), O43613. Fluo-8 calcium fluorescence. inhibition, % at 5 µM. hit rate 0.43% among 330,000;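 active means inhibition above its plate's threshold, mean inhibition of all tested compounds on the plate plus 3 SD, cut at about 37% in these data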;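 further: 0% = orexin A challenge wells and 100% = SB-334867-A antagonist wells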
# Target sequence (O43613 whole entry, looked up): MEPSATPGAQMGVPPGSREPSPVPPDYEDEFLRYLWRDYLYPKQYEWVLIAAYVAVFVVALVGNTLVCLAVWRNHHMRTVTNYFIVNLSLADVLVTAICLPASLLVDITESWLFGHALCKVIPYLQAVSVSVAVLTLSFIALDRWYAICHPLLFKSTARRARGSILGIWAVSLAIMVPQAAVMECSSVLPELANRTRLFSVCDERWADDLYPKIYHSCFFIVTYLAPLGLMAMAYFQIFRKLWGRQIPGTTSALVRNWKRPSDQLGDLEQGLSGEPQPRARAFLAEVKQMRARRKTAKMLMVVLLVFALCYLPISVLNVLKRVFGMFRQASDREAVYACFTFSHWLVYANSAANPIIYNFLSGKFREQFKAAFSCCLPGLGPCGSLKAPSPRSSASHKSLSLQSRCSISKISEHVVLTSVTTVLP
# CHO-K1 Ca antag: M1 antagonist counterscreen hit in parental CHO-K1 cells | ATP-induced calcium, Fluo-8 fluorescence | inhibition, % at 3 µM | hit rate 0.6% among 360,000 | AID 602250;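 active means inhibition above a per-plate cutoff, the plate's mean sample inhibition plus 3 SD, cut at about 24% in these data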;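 further: 0% = DMSO plus EC80 ATP and 100% = DMSO alone without ATP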
# OX1R antag-2: antagonists of human orexin 1 receptor (OX1R); AID 485270, 2010; hit rate 1.8% among 330,000; inhibition, % at 6.6 µM; OX1R-expressing cells, FRET antagonist read-out; in the data active means inhibition mostly above about 38%, no sharp cut-off; inactive means mostly below about 40%;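 further: 0% = agonist challenge alone and 100% = reference antagonist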
# M1 ag parental: counter-screen for M1 agonists: effect in parental CHO-K1 cells; activation, % at 3 µM; hit rate 0.48% among 360,000; AID 602248, 2012; Fluo-8 calcium fluorescence; scaled to maximal ATP response, vehicle zero; in the data active means activation above about 15%;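 further: untransfected CHO-K1 host cells lacking M1 receptor as counterscreen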
# CHO parental Ca: ATP-evoked calcium signal inhibitors, parental CHO, primary screen, counter-screen for OX1R antagonist project, cell-based, fluorescence, Fluo-8 calcium dye. parental CHO-K1, ATP-induced calcium, Fluo-8 fluorescence. inhibition, % at 5.6 µM. hit rate 0.63% among 330,000. AID 463079, 2010;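 active means inhibition above that plate's mean sample inhibition plus 3 SD, cut at about 26% in these data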;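 further: 0% = ATP-challenged DMSO wells and 100% = DMSO wells without ATP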
#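 Material – parental CHO cells · Reagent – ATP stimulus · Compound – single nominal dose of 5.6 µM per compound · Detection – Fluo-8 fluorescence · Read-out basis – percent inhibition of calcium signal · Controls – ATP-challenged DMSO wells low, unchallenged DMSO wells high · Repeats – no replicates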
# M1 PAM parental: nonselective calcium activators in parental CHO-K1 cells, primary screen, counter-screen for M1 PAM project, cell-based, Fluo-8 calcium fluorescence, full deck, 1536-well; ATP EC20; 0% at ATP EC20, 100% at ATP max; activation, % at 3 µM; hit rate 0.02% among 360,000; AID 602247, 2012;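 active means activation above the run cutoff, the mean activation of all test compounds plus 3 SD, cut at about 40% in these data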;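 further: peak over basal fluorescence ratio in a 140 s read after ATP addition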
# Active calls of the source: *; · = no result shown. In the library only some 2.9% were active in any assay of this set; here they are far more common.
SMILES,OX1R antag-1,CHO-K1 Ca antag,OX1R antag-2,M1 ag parental,CHO parental Ca,M1 PAM parental
Nc1cc(-c2ccc(Cl)cc2)nn1S(=O)(=O)c1ccccc1,-13,1,25,1,48*,13
C=CCNC(=O)c1ccccc1NC(=O)C1CCN(S(=O)(=O)c2ccc(SC)cc2)CC1,-3,1,11,1,-8,-6
COc1cc(/C=N/NC(=O)CSc2cc(C)c(Br)cc2C)ccc1O,7,5,48*,7,8,16
O=C(Cc1ccc(S(=O)(=O)N2CCOCC2)s1)Oc1ccc(F)cc1,-11,0,3,1,2,10
O=C(CCCN1C(=O)/C(=C/c2ccco2)SC1=S)Nc1cccc(C(=O)O)c1,-1,-3,61*,1,-5,6
COc1ccccc1CCNC(=O)Cn1ccc2cc(S(=O)(=O)N3CCCC3)ccc21,19,-1,55*,1,-3,3
Cc1c(N=CN2CCOCC2)c(=O)n(C)c(=O)n1C,-19,1,16,17*,-1,3
C=Cc1ccc(Cn2nc(-c3ccc(C)cc3)ccc2=O)cc1,-4,12,23,5,44*,12
O=C1NC[C@@H](CCCCN2C[C@H](Cc3ccc(O)cc3)N(CC3CCCCC3)C(=O)C2=O)N(CCC2CCCCC2)C1=O,·,-9,·,63*,·,8
CC(C)c1cccc(-c2csc(C(C)(O)c3ccncc3)n2)c1 (stereo unspecified),·,8,·,6,·,8
COc1ccccc1-c1cc(SC)c(C#N)c(=O)o1,-7,3,51*,0,5,-3
O=c1c2sc(-c3ccccc3)cc2nc2n1CCC2,-16,-5,52*,1,-10,4
O=C(NCCCN1CCOCC1)c1ccc2c(c1)N(Cc1c(F)cccc1Cl)C(=O)c1ccccc1S2,-23,-8,2,7,-19,15
COc1cccc(C2CC(c3cccs3)=NN2C(=O)CSC2=NN3CCCC(=O)N=C3S2)c1OC (stereo unspecified),-32,24*,6,1,-12,-2
CCN(CC)C(=O)c1ncn2c1C(=O)N(C)CC2,·,27*,·,0,·,-8
CCOc1cc(CNc2ccc3cn[nH]c3c2)ccc1OC,-35,3,8,0,-12,-5
Nc1ncnc2c1ncn2[C@@H]1O[C@H](CO)C[C@H]1O,-4,24*,12,-1,-2,-4
COc1ccc(CCN(C)C(=O)Cc2ccc(-c3ccccc3)cc2)cc1OC,-9,24*,33,12,16,-26
COc1ccc(N2CCN(C(=O)CCS(=O)(=O)c3ccc4c(c3)CCN4C(=O)C3CC3)CC2)cc1,-21,7,16,0,-16,-6
CCC(=O)NC(=S)N1CCN(c2ccc([N+](=O)[O-])cc2Cl)CC1,-18,-9,19,3,-12,17
O=C(N/N=C/c1cccc(OC2CSC2)c1)c1ccccc1O,1,10,72*,5,12,-8
Cc1cc(Br)ccc1OCCCCN1CCCCC1,-8,-5,10,5,10,14
O=C(Nc1cc(C(F)(F)F)ccc1Cl)c1cccnc1,8,-14,16,1,-4,17
COC(=O)C(Cc1ccc(OC(=O)c2ccc(C(F)(F)F)cc2)cc1)N1Cc2ccccc2C1=O (stereo unspecified),36,25*,11,10,40*,1
